# Assay results taken from ChEMBL document CHEMBL1140914, “Synthesis and in vitro and in vivo evaluation of 18F-labeled positron emission tomography (PET) ligands for imaging the vesicular acetylcholine transporter” (J Med Chem, 2009).
# Experiments:
# [1] = system: Blood; experiment: Drug uptake in Sprague-Dawley rat blood at 25 to 35 uCi, iv after 2 hrs postinjection by […]; type: ADME, organism-based; details: in vivo
# How it was run: (§1)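 Mature male Sprague-Dawley rats (250–400 g) under 2–3% isoflurane got 25–35 μCi tracer in 100–150 μL saline via tail vein. Groups of at least 4 were euthanized at 5 min, 30 min, 1 h or 2 h. Brain was dissected into regions, and tissues were weighed and gamma counted against an injectate standard. Values are %ID/g, mean ± SD.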
# [2] = system: Lung; experiment: Drug uptake in Sprague-Dawley rat lung at 25 to 35 uCi, iv after 5 mins postinjection by […]; type: ADME, organism-based; details: in vivo; how it was run: as §1
# [3] = system: Lung; experiment: Drug uptake in Sprague-Dawley rat lung at 25 to 35 uCi, iv after 30 mins postinjection by […]; type: ADME, organism-based; details: in vivo, 0.5 h; how it was run: as §1
# [4] = system: Lung; experiment: Drug uptake in Sprague-Dawley rat lung at 25 to 35 uCi, iv after 1 hr postinjection by […]; type: ADME, organism-based; details: in vivo; how it was run: as §1
# [5] = system: Lung; experiment: Drug uptake in Sprague-Dawley rat lung at 25 to 35 uCi, iv after 2 hrs postinjection by […]; type: ADME, organism-based; details: in vivo; how it was run: as §1
# [6] = system: Heart; experiment: Drug uptake in Sprague-Dawley rat heart at 25 to 35 uCi, iv after 5 mins postinjection by […]; type: ADME, organism-based; details: in vivo; how it was run: as §1
# [7] = system: Heart; experiment: Drug uptake in Sprague-Dawley rat heart at 25 to 35 uCi, iv after 30 mins postinjection by […]; type: ADME, organism-based; details: in vivo, 0.5 h; how it was run: as §1
# [8] = system: Heart; experiment: Drug uptake in Sprague-Dawley rat heart at 25 to 35 uCi, iv after 1 hr postinjection by […]; type: ADME, organism-based; details: in vivo; how it was run: as §1
# [9] = system: Heart; experiment: Drug uptake in Sprague-Dawley rat heart at 25 to 35 uCi, iv after 2 hrs postinjection by […]; type: ADME, organism-based; details: in vivo; how it was run: as §1
# [10] = system: Muscle tissue; experiment: Drug uptake in Sprague-Dawley rat muscle at 25 to 35 uCi, iv after 5 mins postinjection by […]; type: ADME, organism-based; details: in vivo; how it was run: as §1
# [11] = system: Muscle tissue; experiment: Drug uptake in Sprague-Dawley rat muscle at 25 to 35 uCi, iv after 30 mins postinjection by […]; type: ADME, organism-based; details: in vivo, 0.5 h; how it was run: as §1
# [12] = system: Muscle tissue; experiment: Drug uptake in Sprague-Dawley rat muscle at 25 to 35 uCi, iv after 1 hr postinjection by […]; type: ADME, organism-based; details: in vivo; how it was run: as §1
# [13] = system: Muscle tissue; experiment: Drug uptake in Sprague-Dawley rat muscle at 25 to 35 uCi, iv after 2 hrs postinjection by […]; type: ADME, organism-based; details: in vivo; how it was run: as §1
# [14] = Drug uptake in Sprague-Dawley rat fat at 25 to 35 uCi, iv after 5 mins postinjection by […]; type: ADME, organism-based, Adipose tissue; details: in vivo; how it was run: as §1
# [15] = Drug uptake in Sprague-Dawley rat fat at 25 to 35 uCi, iv after 30 mins postinjection by […]; type: ADME, organism-based, Adipose tissue; details: in vivo, 0.5 h; how it was run: as §1
# [16] = Drug uptake in Sprague-Dawley rat fat at 25 to 35 uCi, iv after 1 hr postinjection by […]; type: ADME, organism-based, Adipose tissue; details: in vivo; how it was run: as §1
# [17] = Drug uptake in Sprague-Dawley rat fat at 25 to 35 uCi, iv after 2 hrs postinjection by […]; type: ADME, organism-based, Adipose tissue; details: in vivo; how it was run: as §1
# [18] = system: Liver; experiment: Drug uptake in Sprague-Dawley rat liver at 25 to 35 uCi, iv after 5 mins postinjection by […]; type: ADME, organism-based; details: in vivo; how it was run: as §1
# [19] = system: Liver; experiment: Drug uptake in Sprague-Dawley rat liver at 25 to 35 uCi, iv after 30 mins postinjection by […]; type: ADME, organism-based; details: in vivo, 0.5 h; how it was run: as §1
# [20] = system: Liver; experiment: Drug uptake in Sprague-Dawley rat liver at 25 to 35 uCi, iv after 1 hr postinjection by […]; type: ADME, organism-based; details: in vivo; how it was run: as §1
# [21] = system: Liver; experiment: Drug uptake in Sprague-Dawley rat liver at 25 to 35 uCi, iv after 2 hrs postinjection by […]; type: ADME, organism-based; details: in vivo; how it was run: as §1
# [22] = system: Kidney; experiment: Drug uptake in Sprague-Dawley rat kidney at 25 to 35 uCi, iv after 5 mins postinjection by […]; type: ADME, organism-based; details: in vivo; how it was run: as §1
# [23] = system: Kidney; experiment: Drug uptake in Sprague-Dawley rat kidney at 25 to 35 uCi, iv after 30 mins postinjection by […]; type: ADME, organism-based; details: in vivo, 0.5 h; how it was run: as §1
# [24] = system: Kidney; experiment: Drug uptake in Sprague-Dawley rat kidney at 25 to 35 uCi, iv after 1 hr postinjection by […]; type: ADME, organism-based; details: in vivo; how it was run: as §1
# [25] = system: Kidney; experiment: Drug uptake in Sprague-Dawley rat kidney at 25 to 35 uCi, iv after 2 hrs postinjection by […]; type: ADME, organism-based; details: in vivo; how it was run: as §1
# [26] = system: Bone; experiment: Drug uptake in Sprague-Dawley rat bone at 25 to 35 uCi, iv after 5 mins postinjection by […]; type: ADME, organism-based, Bone element; details: in vivo; how it was run: as §1
# [27] = system: Bone; experiment: Drug uptake in Sprague-Dawley rat bone at 25 to 35 uCi, iv after 30 mins postinjection by […]; type: ADME, organism-based, Bone element; details: in vivo, 0.5 h; how it was run: as §1
# [28] = system: Bone; experiment: Drug uptake in Sprague-Dawley rat bone at 25 to 35 uCi, iv after 1 hr postinjection by […]; type: ADME, organism-based, Bone element; details: in vivo; how it was run: as §1
# [29] = system: Bone; experiment: Drug uptake in Sprague-Dawley rat bone at 25 to 35 uCi, iv after 2 hrs postinjection by […]; type: ADME, organism-based, Bone element; details: in vivo; how it was run: as §1
# [30] = system: Brain; experiment: Drug uptake in Sprague-Dawley rat brain at 25 to 35 uCi, iv after 5 mins postinjection by […]; type: ADME, organism-based; details: in vivo; how it was run: as §1
# [31] = system: Brain; experiment: Drug uptake in Sprague-Dawley rat brain at 25 to 35 uCi, iv after 30 mins postinjection by […]; type: ADME, organism-based; details: in vivo, 0.5 h; how it was run: as §1
# [32] = system: Brain; experiment: Drug uptake in Sprague-Dawley rat brain at 25 to 35 uCi, iv after 1 hr postinjection by […]; type: ADME, organism-based; details: in vivo; how it was run: as §1
# [33] = system: Brain; experiment: Drug uptake in Sprague-Dawley rat brain at 25 to 35 uCi, iv after 2 hrs postinjection by […]; type: ADME, organism-based; details: in vivo; how it was run: as §1
# [34] = system: Striatum; experiment: Drug uptake in Sprague-Dawley rat brain striatum at 25 to 35 uCi, iv after 5 mins postinjection by […]; type: ADME, organism-based; details: in vivo; how it was run: as §1
# [35] = system: Cortex; experiment: Drug uptake in Sprague-Dawley rat brain cortex at 25 to 35 uCi, iv after 5 mins postinjection by […]; type: ADME, organism-based; details: in vivo; how it was run: as §1
# [36] = system: Hippocampus; experiment: Drug uptake in Sprague-Dawley rat brain hippocampus at 25 to 35 uCi, iv after 5 mins postinjection by […]; type: ADME, organism-based; details: in vivo; how it was run: as §1
# [37] = system: Cerebellum; experiment: Drug uptake in Sprague-Dawley rat brain cerebellum at 25 to 35 uCi, iv after 5 mins postinjection by […]; type: ADME, organism-based; details: in vivo; how it was run: as §1
# [38] = system: Blood; experiment: Drug uptake in Sprague-Dawley rat blood at 25 to 35 uCi, iv after 5 mins postinjection by […]; type: ADME, organism-based; details: in vivo; how it was run: as §1
# [39] = system: Blood; experiment: Drug uptake in Sprague-Dawley rat blood at 25 to 35 uCi, iv after 30 mins postinjection by […]; type: ADME, organism-based; details: in vivo, 0.5 h; how it was run: as §1
# [40] = system: Blood; experiment: Drug uptake in Sprague-Dawley rat blood at 25 to 35 uCi, iv after 1 hr postinjection by […]; type: ADME, organism-based; details: in vivo; how it was run: as §1
compound,measurement,setting,value
O=C(c1ccc([18F])cc1)C1CCN([C@@H]2Cc3ccccc3C[C@H]2O)CC1 (stereo in doubt; (-)),Drug uptake,[1],0.02 % ID/g
same,Drug uptake,[2],1.577 % ID/g
same,Drug uptake,[3],0.481 % ID/g
same,Drug uptake,[4],0.327 % ID/g
same,Drug uptake,[5],0.199 % ID/g
same,Drug uptake,[6],0.321 % ID/g
same,Drug uptake,[7],0.109 % ID/g
same,Drug uptake,[8],0.066 % ID/g
same,Drug uptake,[9],0.047 % ID/g
same,Drug uptake,[10],0.091 % ID/g
same,Drug uptake,[11],0.08 % ID/g
same,Drug uptake,[12],0.056 % ID/g
same,Drug uptake,[13],0.035 % ID/g
same,Drug uptake,[14],0.132 % ID/g
same,Drug uptake,[15],0.207 % ID/g
same,Drug uptake,[16],0.241 % ID/g
same,Drug uptake,[17],0.249 % ID/g
same,Drug uptake,[18],1.506 % ID/g
same,Drug uptake,[19],1.769 % ID/g
same,Drug uptake,[20],2.214 % ID/g
same,Drug uptake,[21],1.791 % ID/g
same,Drug uptake,[22],2.018 % ID/g
same,Drug uptake,[23],1.896 % ID/g
same,Drug uptake,[24],1.298 % ID/g
same,Drug uptake,[25],1.339 % ID/g
same,Drug uptake,[26],0.334 % ID/g
same,Drug uptake,[27],0.157 % ID/g
same,Drug uptake,[28],0.148 % ID/g
same,Drug uptake,[29],0.138 % ID/g
same,Drug uptake,[30],0.823 % ID/g
same,Drug uptake,[31],0.226 % ID/g
same,Drug uptake,[32],0.124 % ID/g
same,Drug uptake,[33],0.095 % ID/g
same,Drug uptake,[34],0.911 % ID/g
same,Drug uptake,[35],0.911 % ID/g
same,Drug uptake,[36],0.837 % ID/g
same,Drug uptake,[37],0.743 % ID/g
same,Drug uptake,[38],0.073 % ID/g
same,Drug uptake,[39],0.037 % ID/g
same,Drug uptake,[40],0.029 % ID/g
